Experimental data: PMC12328631 (Nature Communications, 2025)
Blank lines part the entries; values can stand above or below the molecule they belong to. Peptide text beside a SMILES is read from it. * marks the point of attachment. Cbz = O=C(OCc1ccccc1)*

Assays:
Sec61 translocon = Sec61 translocon (Homo sapiens, UniProt P61619); test: RELITE assay, FLuc equipped with the SP of CD4; assay type: cell-based; settings: for response of the RELITE assay (FLuc/RLuc ratio): Fig. S8b; for response of the RELITE assay (FLuc/RLuc ratio) / effect on FLuc activity (FLuc/RLuc ratio): HEK293, 6 hours; for effect on FLuc/RLuc ratio: Fig. 1h, 6 hours of treatment, non-selective Sec61 inhibitors; for effect on FLuc activity (FLuc/RLuc ratio): Tunicamycin 10 μg/ml, Thapsigargin 3 μM
PD-L1 = assay type: cell-based, human; settings: read-out: IC50 (PD-L1-HA protein levels); GB138 stably expressing SPnPD-L1-HA, 0 to 20 μM, 24 hours (Fig. S4)
Summary of the method: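 GB138 glioblastoma cells stably expressing SPnPD-L1-HA were kept at 37 °C in DMEM with 10% FBS, 2 mM L-Gln and 400 μg/ml G418. Cells were exposed to test compounds at 0 to 20 μM for 24 h. Extracts in Triton-containing B-Buffer were resolved by SDS-PAGE and PD-L1-HA levels quantified by western blot with ECL, using calnexin as loading control. IC50 was taken from the titration curve.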

HA-FLuc = HA-FLuc protein levels by western blotting; assay type: cell-based, human; settings: total cell extract, 6 h
Summary of the method: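 HEK293 cells were transfected with the IRES vector and replated after 8 h, then treated 16 h later for up to 6 h. Total extracts were made in B-Buffer (50 mM HEPES, 150 mM NaCl, 1% Triton X-100, protease inhibitors) and equalised by Bradford. Cytosolic and membrane fractions came from syringe lysis and differential centrifugation. Western blots used anti-HA, with GAPDH and calnexin as fraction markers.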

[1] = system: Firefly luciferase (FLuc) reporter equipped with the SP of CD4; test: FLuc enzymatic activity in HEK293 transfected with the IRES-vector; assay type: cell-based, human
Summary of the method: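 HEK293 cells were transiently transfected with a bicistronic IRES vector carrying the CD4 signal peptide-FLuc reporter. For fractionation, cells were treated 24 h post-transfection for 6 h, mechanically lysed and ultracentrifuged into P100 and S100 fractions, and FLuc was read on each. For the time course, cells were replated 8 h post-transfection, treated 16 h later, and FLuc was read up to 6 h. For the chase, 100 µg/ml cycloheximide was added for 2 h after 6 h treatment.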

GB138 cells = test: Cell viability assay; assay type: cell-based, human; settings: GB138 (Fig. S5)

Molecule: C[C@H]1CCC/C=C/[C@@H]2C[C@H](O)C[C@H]2[C@H](O)/C=C/C(=O)O1 [Brefeldin A]
response of the RELITE assay (FLuc/RLuc ratio) (Sec61 translocon): not responding

IC50 (PD-L1): ~20 µM | CADA effect on FLuc activity under co-treatment with cycloheximide (CHX) (Sec61 translocon; Fig. S1b, CADA 20 μM + CHX 100 μg/ml, 6 hours): abrogated the CADA effect
Molecule: C=C1CN(S(=O)(=O)c2ccc(C)cc2)CCCN(Cc2ccccc2)CCCN(S(=O)(=O)c2ccc(C)cc2)C1 [CADA, Cyclotriazadisulfonamide]
total HA-FLuc protein levels (western blotting) (HA-FLuc): significant reduction of the total HA-FLuc protein levels | FLuc activity after cell fractionation ([1]; Fig. 1d, S100 vs P100): increased FLuc activity only in the cytosolic S100 fraction

Molecule: C[C@@H]1C[C@@H]([C@H](O)CC2CC(=O)NC(=O)C2)C(=O)[C@@H](C)C1 [Cycloheximide]
response of the RELITE assay (FLuc/RLuc ratio) (Sec61 translocon): not responding

Molecule: CC1(C)C(N(O)C(=O)Nc2ccc(Cl)cc2)N(c2ccc(Cl)cc2)C(=O)N1CC(=O)N/N=C/C=C/c1ccc([N+](=O)[O-])o1 (stereo not shown) [Eeyarestatin 1]
total HA-FLuc protein levels (western blotting) (HA-FLuc): significant reduction of FLuc protein levels | effect on FLuc/RLuc ratio (Sec61 translocon): significant reduction of the FLuc/RLuc ratio

response of the RELITE assay (FLuc/RLuc ratio) (Sec61 translocon): not responding
Molecule: CCN(CCO)CCCC(C)Nc1ccnc2cc(Cl)ccc12 (stereo not shown) [Hydroxychloroquine]

Molecule: CC(C)C[C@@H](C=O)NC(=O)[C@H](CC(C)C)NC(=O)[C@H](CC(C)C)NC(=O)OCc1ccccc1 [MG132] (Cbz-Leu-Leu-Leu-aldehyde)
FLuc enzymatic activity over time ([1]; Fig. 1e, up to 6 h): time-dependent increment of the FLuc enzymatic activity

Molecule: CC(=C\C=C\C(C)=C\[C@H](O)[C@@H](O)C[C@H](C)O)/C=C(C)/C=C/C(=O)O[C@H]1CCCC(=O)O[C@@H]([C@@H](C)C/C(C)=C/[C@@H](C)[C@H](O)C[C@@H](C)O)C/C=C(\C)C[C@@H]1C [Mycolactone]
effect on FLuc/RLuc ratio (Sec61 translocon): significant elevation of the FLuc/RLuc ratio

response of the RELITE assay (FLuc/RLuc ratio) (Sec61 translocon): not responding
Molecule: COc1ccc(C[C@H](N)C(=O)N[C@H]2[C@@H](O)[C@H](n3cnc4c(N(C)C)ncnc43)O[C@@H]2CO)cc1 [Puromycin]

Molecule: C/C=C(/C)C(=O)O[C@H]1C(C)=C2[C@H]([C@@H]1OC(=O)CCCCCCC)[C@@](C)(OC(C)=O)C[C@H](OC(=O)CCC)[C@@]1(O)[C@H]2OC(=O)[C@@]1(C)O [Thapsigargin]
effect on FLuc activity (FLuc/RLuc ratio) (Sec61 translocon; Fig. S1b): failed to increase activity | response of the RELITE assay (FLuc/RLuc ratio) (Sec61 translocon): not responding

Molecule: Tunicamycin
toxicity in cell viability assay (GB138 cells): highly toxic for the cells | effect on FLuc activity (FLuc/RLuc ratio) (Sec61 translocon; Fig. S1b): significant elevation of the FLuc activity
